Results pooled from the literature.
Lines come from different studies, so protocols differ.
JAK1 JH1: Tyrosine-protein kinase JAK1, JH1 (JAK1, Homo sapiens, UniProt P23458)
JAK1: Tyrosine-protein kinase JAK1 (JAK1, Homo sapiens, UniProt P23458)
JAK1 JH2: Tyrosine-protein kinase JAK1, JH2 (JAK1, Homo sapiens, UniProt P23458)

C[C@@H]1CCN(c2nccc(-c3cnn4ncccc34)n2)C1 — remaining signal (JAK1 JH1; cell-free assay; 1 µM): 82%
CC(C)(O)[C@H]1CC[C@H](Nc2ccc3ncc(-c4cccc(C(F)(F)F)c4)n3n2)CC1 — remaining activity (JAK1; enzyme activity; inhibitor; 1 µM): 82.4%
CCCS(=O)(=O)Nc1ccc(F)c(C(=O)c2c[nH]c3ncc(-c4ccc(Cl)cc4)cc23)c1F — inhibition (JAK1; enzyme activity; inhibitor; 1 µM): < 20%
CCS(=O)(=O)c1cc2cc(C[C@](O)(CC(C)(C)c3ccc(F)cc3C(N)=O)C(F)(F)F)[nH]c2cn1 — remaining binding (JAK1 JH1; cell-free assay; competition with immobilised ligand; 1 µM): 96%
COc1cc2ncnc(Nc3ccc(F)c(Cl)c3)c2cc1OCCCN1CCOCC1 — remaining signal (JAK1; cell-free assay; 0.5 µM): 102%
CC(=O)N1CCC(c2ccc(C(=O)NC(=N)N)cc2C(F)(F)F)CC1 — remaining binding (JAK1 JH2; cell-free assay; competition with immobilised ligand; 1 µM): 100%
Cc1cc(NC(=O)c2cccc3cc(-c4cccc5[nH]nc(N)c45)ccc23)ccc1F — activity vs control (JAK1 JH1; enzyme activity; inhibitor; 0.1 µM): 105%
O=C(Nc1cnn(-c2csc(C(=O)NC3COC3)c2)c1)Nc1ccccc1Cl — remaining activity (JAK1; enzyme activity; inhibitor; 5 µM): 98.7%
Cc1c[nH]c2nccc(Oc3c(F)cc(Nc4cc(Cl)nc(N)n4)cc3F)c12 — remaining binding (JAK1 JH1; cell-free assay; competition with immobilised ligand; 0.1 µM): 80%
COc1cc2ncnc(Nc3ccc(Oc4ccccc4)c(C)c3C)c2cc1OC — inhibition (JAK1; enzyme activity; inhibitor; 1 µM): -4%
COc1cc(Cl)c(C(=O)N[C@@H](CN[C@H]2CC[C@@H](N)CC2)Cc2ccc(C#N)cc2)cc1-c1ccc(CN[C@H](C)c2ccc(C)cc2)o1 — remaining activity (JAK1 JH1; enzyme activity; inhibitor; 1 µM): 101%
CC(C)(C)c1nc2c(s1)c1nc(N)ncc1c1ccc(NS(=O)(=O)c3c(F)cccc3F)c(F)c12 — remaining activity (JAK1; enzyme activity; inhibitor; radiometric; 1 µM): 90%
O=c1nc(-c2ccccn2)sc2ccccc12 — remaining binding (JAK1 JH2; binding; competition with immobilised ligand; 1 µM): 86%
Nc1ncnc2occ(-c3ccc(NC(=O)Nc4cc(C(F)(F)F)ccc4F)cc3)c12 — remaining signal (JAK1 JH2; cell-free assay; inhibitor; 20 µM): 67%
CCOc1cc(-c2nncn2C)ccc1Nc1ncc2cc(C)nc(NCC(C)(C)C)c2n1 — inhibition (JAK1; enzyme activity; inhibitor; FRET; 1 µM): < 15%
CCN(CC)CCNC(=O)c1c(C)[nH]c(/C=C2\C(=O)Nc3ccc(F)cc32)c1C — remaining signal (JAK1; cell-free assay; 0.5 µM): 71.9%
Cc1cnc(NC2CCOCC2)nc1-n1cnc(C(=O)NC(CN)c2cc(F)cc(Cl)c2)c1 (stereo not shown) — remaining activity (JAK1 JH1; enzyme activity; inhibitor; radiometric; 1 µM): 93%
CN(C)C1CCN(CC#Cc2nn(C3CCCC3)c3nc(NCc4ccccc4)ncc23)C1 (stereo not shown) — inhibition (JAK1; enzyme activity; inhibitor; FRET; 0.1 µM): 2%
CN(C)C(=O)Cn1cc(-c2nc(C3(c4ccc(-c5cnc(N)nc5)cc4)CC3)no2)cn1 — remaining binding (JAK1 JH2; cell-free assay; competition with immobilised ligand; 1 µM): 100%
c1nc2c(Nc3ccc4c(c3)OCCO4)nc(Nc3ccc4c(c3)OCCO4)nc2[nH]1 — activity vs control (JAK1 JH2; enzyme activity; inhibitor; 10 µM): 2.5%
Oc1ccc(-c2nc(-c3ccncc3)c(-c3ccc(F)cc3)[nH]2)cc1 — remaining signal (JAK1; cell-free assay; 0.5 µM): 102%
CS(=O)(=O)Nc1cccc(-c2csc(NC(=O)CSc3nc4nccnc4c(=O)n3CCc3ccccc3)n2)c1 — inhibition (JAK1; enzyme activity; inhibitor; 10 µM): 9%
CS(=O)(=O)N1CCCC(NC(=O)[C@H](CCC2CCCCC2)NC(=O)c2ccc(CNc3ncnc4c3nnn4-c3ccccc3)cc2)C1 (stereo partly shown) — remaining binding (JAK1 JH2; cell-free assay; competition with immobilised ligand; 0.1 µM): 89%
Cc1ccc(NC(=O)c2ccc(C)c(C(F)(F)F)c2)cc1C#Cc1nn(C2CCC(O)CC2)c2ncnc(N)c12 (stereo not shown) — remaining signal (JAK1 JH1; cell-free assay; 10 µM): 3%
O=C(NCc1ncc(C(F)(F)F)cc1Cl)c1ccc2c(c1)C1(CCS(=O)(=O)CC1)[C@@H](C1CC1)N2S(=O)(=O)c1ccc(F)cc1 — remaining binding (JAK1 JH2; cell-free assay; competition with immobilised ligand; 1 µM): 85%
COc1cc2nccc(Oc3ccc(NC(=O)c4c5n(n(-c6ccc(F)cc6)c4=O)CCCC5)cc3)c2cc1OC — inhibition (JAK1; enzyme activity; inhibitor; 0.1 µM): -5%
COc1cc2c(Nc3ccc(Br)cc3F)ncnc2cc1OCC1CCN(C)CC1 — remaining signal (JAK1; cell-free assay; 0.5 µM): 99.1%
CS(=O)(=O)NCC[C@H](NC(=O)c1cncc2c1cnn2-c1ccc(F)cc1)c1ccnc(S(C)(=O)=O)c1 — remaining binding (JAK1 JH1; cell-free assay; competition with immobilised ligand; 1 µM): 96%
